Compound activity: PubChem, Johns Hopkins Ion Channel Center
Rows were chosen to be rich in hits. Some 2.3% of all compounds tested hit in one or more screens of this group.
TRPC4 act = TRPC4 (mouse) channel activation. HEK293 TRPC4beta/mu-opioid, Fluo4 calcium fluorescence; hits give high values. B-score at 10 µM. 0.49% of 310,000 active;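 active = B-score above 5 SD of library B-scores, and initial fluorescence ratio not above library mean plus 5 SD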;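 also: positive B-score marks a calcium rise read as TRPC4 activation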
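Technique: kinetic Fluo4 calcium fluorescence; Test system: TRPC4beta and mu-opioid receptor HEK293 stable cells; Measure: B-scored integrated calcium fluorescence ratio; Benchmarks: low control buffer alone, high control maximal DAMGO; Schedule: 45 min room-temperature Fluo4 loading, 110 s read.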
TRPC4 inh = inhibitors of mouse TRPC4 channel; Q9QUQ5; HEK293 TRPC4beta/mu-opioid, DAMGO-evoked Fluo4 calcium flux; hits give low values; B-score at 10 µM; 0.39% of 300,000 active;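 active = B-score over 3 SD under the library average, no early fluorescence shift, positive overall ratio signal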
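Assay system – HEK293 line stably carrying TRPC4beta and mu-opioid receptor · Doses – single dose · Detection – Fluo4 calcium-dye fluorescence, kinetic read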
TRPC4 potent = allosteric potentiators of mouse TRPC4 channel | Q9QUQ5 | HEK293 TRPC4beta/mu-opioid, DAMGO EC20, Fluo-4 Ca2+ flux; hits give high values | B-score at 10 µM | 0.42% of 310,000 active;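 active = B-score of calcium response area above 5 SD of library B-scores, with initial fluorescence ratio within 5 SD of library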;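 also: B-score of integrated fluorescence ratio over time as area under calcium response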
TRPC6 act = mouse TRPC6 channel activation. HEK293-TRPC6 membrane potential dye fluorescence; hits give high values. B-score at 10 µM. 0.13% of 310,000 active. AID 2550;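 active = B-score of the integrated fluorescence ratio above library mean plus 3 SD, and starting fluorescence ratio within library mean plus 5 SD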;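 also: higher score means more depolarization so channel activation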
TRPC6 inh = blocks the mouse TRPC6 cation channel | AID 2553 | HEK293-TRPC6, membrane potential dye, ACh-evoked depolarization; hits give low values | Q61143 | 1.1% of 310,000 active | B-score at 10 µM;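 active = B-score under library mean minus 3 SD, initial fluorescence not abnormally high, positive integrated signal ratio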;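 also: B-score derived from integrated fluorescence ratio over the kinetic read; more negative B-score means stronger inhibition of depolarization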
TRPC4 sel inh 2 = second check of whether TRPC6 inhibitors also affect mouse TRPC4. inhibition, % at 10 µM. HEK293 TRPC4/MOR, membrane potential dye fluorescence; channel activated by saturating DAMGO dose. shares compounds with TRPC6 inh. 42% of 920 active;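 active = compounds whose fluorescence signal differed from control wells by over 3 SD, either direction, in both duplicate plates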
TRPC4 spec = selectivity of TRPC6 inhibitors: effect on mouse TRPC4 | shares compounds with TRPC6 inh | HEK293 TRPC4/mu-opioid, membrane potential fluorescence | activity change, negative = inhibition, % at 10 µM | 61% of 920 active | AID 2777;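 active = rise or fall in signal beyond 3 SD of buffer-only wells in both replicate plates, either sign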;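 also: integrated kinetic ratio of fluorescence range over baseline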
HEK293 MPD ctr 2-1 = parental HEK293 nonspecific activity of TRPC6 inhibitors, second screen. shares compounds with TRPC6 inh. parental HEK293 membrane potential dye fluorescence; maximal acetylcholine challenge after compound addition. signal change vs control, % at 10 µM. 31% of 920 active;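 active = membrane potential signal moving either way by over 3 SD of the maximum-effect control, in both duplicate plates, meaning non-specific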
HEK293 MPD ctr-1 = checks TRPC6 inhibitor effects in parental HEK293 cells; parental HEK293 membrane potential dye fluorescence; AID 2780; shares compounds with TRPC6 inh; 60% of 920 active; membrane potential signal change, % at 10 µM;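 active = membrane potential signal shifting up or down by more than 3 SD of buffer-only wells, on both duplicate plates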
HEK293 MPD ctr-2 = counter-screen for TRPC6 modulators: effect in parental HEK293 cells. shares compounds with TRPC6 inh. membrane potential dye fluorescence. membrane potential signal change, % at 10 µM. 51% of 2,400 active;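 active = membrane potential signal moves up or down beyond 5 SD from buffer-only wells, on both duplicate plates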
HEK293 MPD ctr 2-2 = second check of TRPC6 modulator effects in parental HEK293 cells | shares compounds with TRPC6 inh | membrane potential dye fluorescence; after compound, maximal acetylcholine stimulation | inhibition, % at 10 µM | 14% of 2,400 active | AID 488926;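 active = membrane potential signal drops by more than 5 SD from the mean control signal, in both duplicate plates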;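 also: plate controls were acetylcholine ECmax control wells for no effect and buffer only wells for full effect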
TRPC4/MOR mod = tests whether TRPC6 modulators also affect mouse TRPC4; shares compounds with TRPC6 inh; HEK293 TRPC4/mu-opioid, membrane potential fluorescence; 69% of 2,400 active; percent change from control (negative = decrease, positive = increase), % at 10 µM; AID 488927;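 active = membrane potential signal moved up or down beyond 5 SD of buffer control wells, in both duplicate plates, actives on both sides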;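 also: plate controls were assay buffer wells for no effect and DAMGO maximal-effect wells for full effect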
TRPC4 ctr inh 2 = second selectivity test of TRPC6 modulators against mouse TRPC4 | 55% of 2,400 active | HEK293 TRPC4/mu-opioid, membrane potential dye fluorescence; stimulated with maximal-effect DAMGO | inhibition, % at 10 µM | shares compounds with TRPC6 inh;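 active = drop in membrane potential signal beyond 5 SD of the control wells in both duplicate plates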;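 also: TRPC4 counter screen for TRPC6 hits run under conditions tuned for TRPC6 not TRPC4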
TRPC6 inh conf = confirmation of mouse TRPC6 inhibitors | 43% of 3,300 active | inhibition, % at 10 µM | AID 488960 | HEK293-TRPC6, membrane potential dye, ACh-evoked depolarization | shares compounds with TRPC6 inh;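 active = fluorescence ratio falls more than 5 SD below the full-stimulation control mean, in both duplicate runs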;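 also: integrated fluorescence ratio of peak minus minimum over baseline after agonist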
TRPC6 act confirm = confirmation of mouse TRPC6 activators | shares compounds with TRPC6 inh | HEK293-TRPC6 membrane potential dye fluorescence, FDSS | activation, % at 10 µM | 11% of 2,800 active | AID 488961;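 active = ratio signal rise beyond 5 SD above unstimulated control wells' mean, seen in both duplicate runs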;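 also: plate controls were buffer EC0 wells for no effect and acetylcholine ECmax response for full effect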
An asterisk follows results filed as active; i = inactive; / = no result given.

SMILES	TRPC4 act	TRPC4 inh	TRPC4 potent	TRPC6 act	TRPC6 inh	HEK293 MPD ctr-2	HEK293 MPD ctr 2-2	TRPC4/MOR mod	TRPC4 ctr inh 2	TRPC6 inh conf	TRPC6 act confirm	others
COc1ccc2ccc(O)c(CN(C)CC(=O)Nc3ccccc3C(F)(F)F)c2c1	i	i	i	i	i	/	/	/	/	/	/
O=C(COc1ccc(F)cc1Br)N1CCN(c2ncccn2)CC1	i	i	i	i	i	/	/	/	/	/	/
COc1ccc(N(C(=O)c2snc(C(N)=O)c2N)C(C(=O)NC2CCCC2)c2ccc(F)cc2)c(OC)c1 (configuration not stated)	i	i	i	i	i	/	/	/	/	/	/
COc1ccc(Nc2cc(Nc3ccccc3)ncn2)cc1	i	i	i	i	i	/	/	/	/	/	/
COc1ccc(Cl)cc1NS(=O)(=O)c1cccc(C(=O)NCC2(N(C)C)CCCCC2)c1	i	i	i	i	i	/	/	/	/	/	/
O=C(NCc1cccnc1)c1cccn2c(=O)c3sccc3nc12	i	i	i	i	-7.3*	/	/	/	/	i	i	TRPC4 sel inh 2=i;TRPC4 spec=-26%*;HEK293 MPD ctr 2-1=i;HEK293 MPD ctr-1=-340%*
Nc1nonc1-n1nnc(C(=O)N/N=C/c2cccc(O)c2)c1CN1CCCC1	i	i	i	i	i	/	/	/	/	/	/
CC(=O)Nc1ccc(NC(=O)C(C)OC(=O)C(C)SCC(=O)Nc2ccc(C)cc2)cc1 (configuration not stated)	i	i	i	i	i	/	/	/	/	/	/
CCCCC(CC)Cn1c(N)c(C#N)c2nc3ccccc3nc21 (configuration not stated)	i	i	i	i	-6*	i	i	i	i	i	i
CC[n+]1c(C)sc2c3ccsc3ccc21	i	i	i	i	-6.3*	-184%*	i	-32%*	i	i	i
O=C(COCC(=O)Nc1cccc(C(F)(F)F)c1)Nc1cccc(C(F)(F)F)c1	i	i	i	i	i	/	/	/	/	/	/
COc1ccc2oc(C(=O)Nc3ccc(S(=O)(=O)N(C)C4CCN(C)CC4)cc3)c(C)c2c1	i	i	i	i	i	/	/	/	/	/	/
COc1ccc(/C=N/Nc2nc(-c3cccnc3)nc3ccccc23)c(OC)c1	i	i	i	i	i	/	/	/	/	/	/
COc1cccc(Nc2nc(NCC3CCCO3)c3ccccc3n2)c1 (configuration not stated)	i	i	i	i	-11*	i	i	-22%*	74%*	58%*	i
Cc1ccc(NC(=O)c2ccc3nsnc3c2)c(C)c1	i	i	i	i	i	/	/	/	/	/	/
c1cc2c3c(cccc3c1)NC1(CCC3(CC1)Nc1cccc4cccc(c14)N3)N2	i	i	i	i	-6.9*	/	/	/	/	i	i	TRPC4 sel inh 2=i;TRPC4 spec=-22%*;HEK293 MPD ctr 2-1=i;HEK293 MPD ctr-1=-240%*
O=C(O)c1ccccc1S(=O)(=O)CC(=O)N1CCCCC1	i	i	i	i	i	/	/	/	/	/	/
OCCCNc1ncnc2sc3c(c12)CCN(Cc1ccccc1)C3	i	i	i	i	-6*	-137%*	i	-38%*	i	i	i
NC(=O)c1cc(NC(=O)c2ccc(NS(=O)(=O)c3cccs3)cc2)cc(C(N)=O)c1	i	i	i	i	i	/	/	/	/	/	/
NCC(c1ccccc1)(c1ccccc1)c1ccccc1	117*	-8*	i	i	-6.6*	i	i	18%*	74%*	42%*	i
COc1ccc2[nH]c3c(c2c1)CCNC3c1ccc([N+](=O)[O-])o1 (configuration not stated)	i	i	i	i	i	/	/	/	/	/	/
Cc1cccc(NC(=O)CSc2nc3nc(C)cc(C)c3c(=O)[nH]2)c1	i	i	i	i	-6.9*	/	/	/	/	i	i	TRPC4 sel inh 2=i;TRPC4 spec=i;HEK293 MPD ctr 2-1=i;HEK293 MPD ctr-1=i
COc1ccc(N2CCN(S(=O)(=O)c3ccc(OC)c(C(=O)N4CCOCC4)c3)CC2)cc1	i	i	i	i	i	/	/	/	/	/	/
CCOC(=O)C1CCN(C(c2cc3ccc(C)c(C)c3[nH]c2=O)c2nnnn2C2CCCCC2)CC1 (configuration not stated)	i	i	i	i	-8.8*	/	/	/	/	i	/	TRPC4 sel inh 2=i;TRPC4 spec=i;HEK293 MPD ctr 2-1=i;HEK293 MPD ctr-1=i
CCN(CC)CCCNC1=C(Cl)C(=O)c2ccccc2C1=O	i	i	i	i	-6.2*	-180%*	i	-30%*	47%*	50%*	i
CCN(CC)CCNC(=S)NC(=O)c1cn(-c2ccccc2)nc1-c1ccc(OC)cc1	i	i	i	i	-5.1*	i	i	i	58%*	i	i
Cc1ccc(C(=O)Nc2cccc(N(C)S(C)(=O)=O)c2)cc1S(=O)(=O)Nc1ccccc1	i	i	i	i	-7.7*	/	/	/	/	i	i	TRPC4 sel inh 2=i;TRPC4 spec=i;HEK293 MPD ctr 2-1=i;HEK293 MPD ctr-1=i
CN(C)CCCN1c2ccccc2Sc2ccccc21	i	i	i	i	-6.4*	i	i	i	58%*	44%*	i
Cc1ccc(-c2nn(-c3cccc(F)c3)cc2CN2CCN(c3ccccn3)CC2)o1	i	i	i	i	i	/	/	/	/	/	/
